Assay results reported in ChEMBL document CHEMBL1124774, “Synthesis and biological activity of some derivatives of rifamycin P” (1990).
Converted amounts (≈) assume the structure as drawn.

Key:
Format in all cases: functional
[1] = tested on: Escherichia coli; assay: In vitro antibacterial activity of compound against Escherichia coli SKF 12140
[2] = tested on: Klebsiella pneumoniae; assay: In vitro antibacterial activity of compound against Klebsiella pneumoniae ISM
[3] = tested on: Mycobacterium scrofulaceum; assay: In vitro activity of compound against slowly growing Mycobacterium scrofulaceum 1292
Procedure, shortened: (§1)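 Medium was Middlebrook 7H10 agar with 2% glycerol and 10% OADC. Organisms from Loevenstein-Jensen slants were grown in 7H9 broth with 0.5% Tween and 10% OADC, adjusted to McFarland no. 1, and spotted with a multipoint inoculator. Sealed plates were incubated at 22, 30 or 37 °C for 4-20 days depending on strain.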

[4] = tested on: Mycobacterium scrofulaceum; assay: In vitro activity of compound against slowly growing Mycobacterium scrofulaceum 1293; procedure, shortened: as §1
[5] = tested on: Mycobacterium scrofulaceum; assay: In vitro activity of compound against slowly growing Mycobacterium scrofulaceum 1297; procedure, shortened: as §1
[6] = tested on: Mycobacterium scrofulaceum; assay: In vitro activity of compound against slowly growing Mycobacterium scrofulaceum 1301; procedure, shortened: as §1
[7] = tested on: Mycolicibacterium smegmatis; assay: In vitro activity of compound against rapidly growing Mycobacterium smegmatis 139; procedure, shortened: as §1
[8] = tested on: Mycolicibacterium smegmatis; assay: In vitro activity of compound against rapidly growing Mycobacterium smegmatis 1442; procedure, shortened: as §1
[9] = tested on: Mycolicibacterium smegmatis; assay: In vitro activity of compound against rapidly growing Mycobacterium smegmatis 31; procedure, shortened: as §1
[10] = tested on: Mycobacterium xenopi; assay: In vitro activity compound against slowly growing Mycobacterium xenopi 1446; procedure, shortened: as §1
[11] = tested on: Mycobacterium xenopi; assay: In vitro activity of compound against slowly growing Mycobacterium xenopi 554; procedure, shortened: as §1
[12] = tested on: Mycobacterium xenopi; assay: In vitro activity of compound against slowly growing Mycobacterium xenopi 555; procedure, shortened: as §1
[13] = tested on: Mycolicibacterium phlei; assay: In vitro activity of compound against rapidly growing Mycobacterium phlei 141; procedure, shortened: as §1
[14] = tested on: Mycolicibacterium phlei; assay: In vitro activity of compound against rapidly growing Mycobacterium phlei 1283; procedure, shortened: as §1
[15] = tested on: Mycolicibacterium phlei; assay: In vitro activity of compound against rapidly growing Mycobacterium phlei 1289; procedure, shortened: as §1
[16] = tested on: Mycobacterium kansasii; assay: In vitro activity of compound against slowly growing Mycobacterium kansasii 1299; procedure, shortened: as §1
[17] = tested on: Mycobacterium marinum; assay: In vitro activity of compound against slowly growing Mycobacterium marinum 1388; procedure, shortened: as §1
[18] = tested on: Mycobacterium marinum; assay: In vitro activity of compound against slowly growing Mycobacterium marinum 1390; procedure, shortened: as §1
[19] = tested on: Mycobacterium marinum; assay: In vitro activity of compound against slowly growing Mycobacterium marinum 1391; procedure, shortened: as §1
[20] = tested on: Mycolicibacterium fortuitum; assay: In vitro activity of compound against rapidly growing Mycobacterium fortuitum 114; procedure, shortened: as §1
[21] = tested on: Mycolicibacterium fortuitum; assay: In vitro activity of compound against rapidly growing Mycobacterium fortuitum 1285; procedure, shortened: as §1
[22] = tested on: Mycolicibacterium fortuitum; assay: In vitro activity of compound against rapidly growing Mycobacterium fortuitum 1287; procedure, shortened: as §1
[23] = tested on: Mycolicibacterium fortuitum; assay: In vitro activity compound against rapidly growing Mycobacterium fortuitum 1302; procedure, shortened: as §1
[24] = tested on: Mycolicibacterium fortuitum; assay: In vitro activity of compound against rapidly growing Mycobacterium fortuitum 140; procedure, shortened: as §1
[25] = tested on: Mycolicibacterium fortuitum; assay: In vitro activity compound against rapidly growing Mycobacterium fortuitum 1440; procedure, shortened: as §1
[26] = tested on: Mycolicibacterium fortuitum; assay: In vitro activity of compound against rapidly growing Mycobacterium fortuitum 646; procedure, shortened: as §1
[27] = tested on: Mycolicibacterium fortuitum; assay: In vitro activity of compound against rapidly growing Mycobacterium fortuitum 726; procedure, shortened: as §1
[28] = tested on: Mycobacterium gordonae; assay: In vitro activity of compound against slowly growing Mycobacterium gordonae 1294; procedure, shortened: as §1
[29] = tested on: Mycobacterium gordonae; assay: In vitro activity of compound against slowly growing Mycobacterium gordonae 1441; procedure, shortened: as §1
[30] = tested on: Mycobacterium kansasii; assay: In vitro activity of compound against slowly growing Mycobacterium kansasii 1291; procedure, shortened: as §1
[31] = tested on: Mycobacterium kansasii; assay: In vitro activity of compound against slowly growing Mycobacterium kansasii 1298; procedure, shortened: as §1
[32] = tested on: Mycolicibacterium flavescens; assay: In vitro activity of compound against rapidly growing Mycobacterium flavescens 1284; procedure, shortened: as §1
[33] = tested on: Mycolicibacterium flavescens; assay: In vitro activity of compound against rapidly growing Mycobacterium flavescens 1286; procedure, shortened: as §1
[34] = tested on: Mycobacterium marinum; assay: In vitro activity of compound against slowly growing Mycobacterium marinum 1392 h; procedure, shortened: as §1
[35] = tested on: Mycobacterium marinum; assay: In vitro activity of compound against slowly growing Mycobacterium marinum 1393; procedure, shortened: as §1
[36] = tested on: Mycobacterium marinum; assay: In vitro activity of compound against slowly growing Mycobacterium marinum 1394; procedure, shortened: as §1
[37] = tested on: Mycobacterium marinum; assay: In vitro activity of compound against slowly growing Mycobacterium marinum 1447; procedure, shortened: as §1
[38] = tested on: Mycobacterium tuberculosis; assay: In vitro antibacterial activity of compound against Mycobacterium tuberculosis H37Rv ATCC 9660
[39] = tested on: Mycobacteroides chelonae; assay: In vitro activity of compound against rapidly growing Mycobacterium chelonae 1443; procedure, shortened: as §1
[40] = tested on: Mycobacterium avium; assay: 50% inhibition of the 20 Mycobacterium (MAC) avium complex clinical isolates
Procedure, shortened: (§2)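 Agar-dilution MICs, 2-fold dilutions over 128-0.0001 μg/mL, on Middlebrook 7H10 agar with 2% glycerol and 10% OADC. Organisms from Loevenstein-Jensen slants were grown in 7H9 broth with 0.5% Tween and 10% OADC, adjusted to McFarland no. 1, and spotted with a multipoint inoculator. Plates were sealed and incubated at 22, 30 or 37 °C for 4-20 days depending on strain.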

[41] = tested on: Mycobacterium avium; assay: Minimum inhibitory concentration of compound against 20 Mycobacterium avium complex (MAC) clinical isolates; procedure, shortened: as §2
[42] = tested on: Neisseria gonorrhoeae; assay: In vitro antibacterial activity of compound against Neisseria gonorrhoeae ISM 68/126
[43] = tested on: Pseudomonas aeruginosa; assay: In vitro antibacterial activity of compound against Pseudomonas aeruginosa ATCC 10145
Procedure, shortened: (§3)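 Twofold microdilution MIC in Iso-Sensitest broth over 128-0.0001 µg/mL. Inoculum was 10^4 cfu/mL, with incubation at 37 °C for 18-24 h.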

[44] = tested on: Proteus vulgaris; assay: In vitro antibacterial activity of compound against Proteus vulgaris X19H ATCC 881
[45] = tested on: Staphylococcus epidermidis; assay: In vitro antibacterial activity of compound against Staphylococcus epidermidis ATCC 12228; procedure, shortened: as §3
[46] = tested on: Streptococcus pyogenes; assay: In vitro antibacterial activity of compound against Streptococcus pyogenes C 203 SKF 13400
Procedure, shortened: (§4)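 Streptococcal MICs were run by twofold microdilution in Todd-Hewitt broth over 128-0.0001 µg/mL. Inoculum was 10^4 cfu/mL, with incubation at 37 °C for 18-24 h.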

[47] = tested on: Staphylococcus aureus; assay: In vitro antibacterial activity of compound against Staphylococcus aureus Tour L 165; procedure, shortened: as §3
[48] = tested on: Streptococcus pneumoniae; assay: In vitro antibacterial activity of compound against Streptococcus pneumoniae UC 41; procedure, shortened: as §4
[49] = tested on: Enterococcus faecalis; assay: In vitro antibacterial activity of compound against Streptococcus faecalis ATCC 7080.; procedure, shortened: as §3
[50] = tested on: Mycolicibacterium fortuitum; assay: In vitro activity of compound against rapidly growing Mycobacterium fortuitum 645; procedure, shortened: as §1
[51] = tested on: Haemophilus influenzae; assay: In vitro antibacterial activity of compound against Haemophilus influenzae ATCC 19418
[52] = tested on: Mycobacterium xenopi; assay: In vitro activity of compound against slowly growing Mycobacterium xenopi 556; procedure, shortened: as §1

`COC1/C=C/OC2(C)Oc3c(C)c(O)c4c(O)c(c5c(c4c3C2=O)=NC2(CCN(CC(C)C)CC2)N=5)NC(=O)/C(C)=C\C=C\C(C)C(O)C(C)C(O)C(C)C(OC(C)=O)C1C` (configuration not stated) was tested, and the MIC [1] was 16 µg/mL (≈ 18.9 µM), the MIC [2] was 16 µg/mL (≈ 18.9 µM) and the MIC50 [3] was 0.032 µg/mL (≈ 0.0378 µM). It also gave an MIC50 [4] of 0.032 µg/mL (≈ 0.0378 µM), an MIC50 [5] of 0.063 µg/mL (≈ 0.0744 µM) and an MIC50 [6] of 2 µg/mL (≈ 2.36 µM). The MIC50 [7] was 4 µg/mL (≈ 4.72 µM), the MIC50 [8] was 4 µg/mL (≈ 4.72 µM) and the MIC50 [9] was 4 µg/mL (≈ 4.72 µM). The MIC50 [10] was 0.125 µg/mL (≈ 0.148 µM), the MIC50 [11] was 0.125 µg/mL (≈ 0.148 µM) and the MIC50 [12] was 0.125 µg/mL (≈ 0.148 µM). For the same compound, the MIC50 [13] was 0.061 µg/mL (≈ 0.072 µM), the MIC50 [14] was 0.016 µg/mL (≈ 0.0189 µM) and the MIC50 [15] was 2 µg/mL (≈ 2.36 µM). For the same compound, the MIC50 [16] was 0.5 µg/mL (≈ 0.59 µM), the MIC50 [17] was 0.25 µg/mL (≈ 0.295 µM) and the MIC50 [18] was 1 µg/mL (≈ 1.18 µM). The MIC50 [19] was 0.25 µg/mL (≈ 0.295 µM), the MIC50 [20] was 8 µg/mL (≈ 9.44 µM) and the MIC50 [21] was 4 µg/mL (≈ 4.72 µM). For the same compound, the MIC50 [22] was 1 µg/mL (≈ 1.18 µM), the MIC50 [23] was 1 µg/mL (≈ 1.18 µM) and the MIC50 [24] was 4 µg/mL (≈ 4.72 µM). For the same compound, the MIC50 [25] was 16 µg/mL (≈ 18.9 µM), the MIC50 [26] was 8 µg/mL (≈ 9.44 µM) and the MIC50 [27] was 16 µg/mL (≈ 18.9 µM). The MIC50 [28] was 0.5 µg/mL (≈ 0.59 µM), the MIC50 [29] was 1 µg/mL (≈ 1.18 µM) and the MIC50 [30] was 1 µg/mL (≈ 1.18 µM). The MIC50 [31] was 0.063 µg/mL (≈ 0.0744 µM), the MIC50 [32] was 8 µg/mL (≈ 9.44 µM) and the MIC50 [33] was 0.063 µg/mL (≈ 0.0744 µM). The MIC50 [34] was 0.25 µg/mL (≈ 0.295 µM), the MIC50 [35] was 0.25 µg/mL (≈ 0.295 µM) and the MIC50 [36] was 0.25 µg/mL (≈ 0.295 µM). For the same compound, the MIC50 [37] was 0.25 µg/mL (≈ 0.295 µM), the MIC [38] was 0.008 µg/mL (≈ 0.00944 µM) and the MIC50 [39] was 32 µg/mL (≈ 37.8 µM). The MIC50 [40] was 1 µg/mL (≈ 1.18 µM), the MIC50 [41] was 0.25 µg/mL (≈ 0.295 µM) and the MIC [42] was 0.5 µg/mL (≈ 0.59 µM). The MIC [43] was 8 µg/mL (≈ 9.44 µM), the MIC [44] was 16 µg/mL (≈ 18.9 µM) and the MIC [45] was 0.032 µg/mL (≈ 0.0378 µM). The MIC [46] was 0.032 µg/mL (≈ 0.0378 µM), the MIC [47] was 0.063 µg/mL (≈ 0.0744 µM) and the MIC [48] was 0.032 µg/mL (≈ 0.0378 µM). The MIC [49] was 2 µg/mL (≈ 2.36 µM), the MIC50 [50] was 1 µg/mL (≈ 1.18 µM) and the MIC [51] was 0.125 µg/mL (≈ 0.148 µM). For the same compound, the MIC50 [52] was 0.125 µg/mL (≈ 0.148 µM).
